Tn6 DDE FP: inhibitors of Tn6 peptide binding to human fibrin DD(E) | inhibition, % at 8.3 µM | AID 720509 | P02675 | Fibrin DD(E) TRITC-Tn6 fluorescence polarization displacement | 370,000 compounds, 0.21% hits;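 active means inhibition above a per-campaign cutoff: mean of compounds within control limits plus 3 SD, cut at about 15% in these data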;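 further: 0% = median of all compound wells on the plate and 100% = blocking peptide control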
DDE Tn7 FP inh: inhibitors of Tn7 peptide binding to human fibrin DD(E). P02675. FP displacement of FITC-Tn7 peptide from fibrin DD(E); 0% = median of compound wells per plate. inhibition, % at 8.3 µM. 370,000 compounds, 0.13% hits. AID 720508;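 active means inhibition above the mean of compounds falling within the control limits plus 3 SD of them, cut at about 14% in these data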;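 further: 0% = plate median of compound wells and 100% = 10 µM Aha-Tn7 peptide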
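Assay system: Fibrin-DD(E) protein isolated from polymerized human fibrin clots; read-out basis: percent inhibition; medium: Tris/NaCl/CaCl2 buffer, pH 7.8; signal: FP measurement; incubation: 10 min plus 3 h, room temperature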
ARNT-TACC3 inh: disruptors of human ARNT/TACC3 interaction; Q9Y6A5; AlphaScreen His-ARNT PAS-B/GST-TACC3 binding, luminescence; TACC3 fragment carries E629A point mutation; inhibition, % at 9.99 µM; 390,000 compounds, 0.66% hits;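 active means mean inhibition of replicates at least 50% and at least half of replicates each reaching 50%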;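 further: 0% = complete ARNT plus TACC3 wells and 100% = ARNT alone without TACC3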
GRK2 aptamer HTS: inhibitors of human GRK2 displacing RNA aptamer. P25098. bead flow cytometry, FAM-aptamer displacement from GRK2. inhibition of aptamer binding, % at 10 µM. 330,000 compounds, 0.59% hits. AID 488847;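 active means inhibition of aptamer binding above 40%, roughly 3 SD of noise, on plates passing a quality check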;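 further: median bead fluorescence of bound FAM aptamer so fluorescent compounds give negative values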
Target sequence (P25098 whole entry, looked up): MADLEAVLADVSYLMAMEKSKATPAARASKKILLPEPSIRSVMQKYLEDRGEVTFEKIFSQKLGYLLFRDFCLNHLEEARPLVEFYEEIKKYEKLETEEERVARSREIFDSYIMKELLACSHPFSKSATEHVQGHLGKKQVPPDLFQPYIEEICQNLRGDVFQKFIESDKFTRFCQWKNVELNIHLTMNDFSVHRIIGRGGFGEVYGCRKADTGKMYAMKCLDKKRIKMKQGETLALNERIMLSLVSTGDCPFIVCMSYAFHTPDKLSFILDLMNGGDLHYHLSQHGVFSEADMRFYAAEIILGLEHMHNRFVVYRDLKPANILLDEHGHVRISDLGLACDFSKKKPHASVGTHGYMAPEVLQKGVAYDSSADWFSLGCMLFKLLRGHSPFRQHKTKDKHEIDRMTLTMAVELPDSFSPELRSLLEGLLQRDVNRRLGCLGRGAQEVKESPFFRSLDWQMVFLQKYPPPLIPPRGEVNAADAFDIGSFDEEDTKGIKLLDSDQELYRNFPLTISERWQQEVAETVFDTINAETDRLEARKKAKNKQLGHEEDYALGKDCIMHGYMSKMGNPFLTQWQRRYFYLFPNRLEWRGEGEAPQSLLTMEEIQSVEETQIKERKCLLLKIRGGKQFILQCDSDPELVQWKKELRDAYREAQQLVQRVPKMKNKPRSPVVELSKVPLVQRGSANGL
CAL PDZ FP-1: blocks peptide binding to human CAL PDZ domain; AID 504414; 330,000 compounds, 0.02% hits; inhibition, % at 20 µM; purified CAL PDZ, TMR-peptide fluorescence polarization, 1 h; Q9HD26;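 active means highest replicate inhibition of at least 40%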;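 further: plate controls were DMSO neutral control wells for no effect and unlabeled competitor peptide control wells for full effect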
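Assay system – tagged CAL PDZ protein CerCALP, purified · Timing – 1 h at RT · Compound – single point, 20 µM · Measured by – fluorescence polarization from S- and P-plane intensities, G-factor corrected · Evaluation – inhibition from polarization loss · Probe or stimulus – TMR reporter peptide T*-PRC34 · Buffer or medium – pH 7.4 phosphate-saline buffer, reducing agent, detergent, IgG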
CAL PDZ FP-2: inhibitors of human CAL PDZ peptide binding; Q9HD26; purified CAL PDZ, TMR-peptide fluorescence polarization, 1 h; inhibition, % at 24.9 µM; 300,000 compounds, 0.92% hits; AID 602252;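 active means mean inhibition of at least 30% with at least half of replicates also reaching 30%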;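 further: 0% = DMSO neutral control and 100% = excess unlabeled competitor peptide PRC23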
* hit, by the source's call; nt = not tested or not shown. In the library only some 1.8% were active in any assay of this set; here they are far more common.

SMILES | Tn6 DDE FP | DDE Tn7 FP inh | ARNT-TACC3 inh | GRK2 aptamer HTS | CAL PDZ FP-1 | CAL PDZ FP-2
COc1ccccc1OCCNC(=O)c1ccc(Br)cc1 | -2.2 | 5.5 | -7.1 | 0.0 | nt | 32.9*
Cc1cc(C(=O)NNS(=O)(=O)c2cc(C(=O)O)ccc2Cl)c(C)n1-c1ccccc1 | -1.4 | -8.7 | 1.7 | 8.0 | -0.9 | 38.6*
Cc1cccn2c(CN3CCCC(c4ccccc4)C3)c(C(=O)N3CCOCC3)nc12 (stereo not given) | -1.0 | -1.7 | nt | 1.0 | -1.5 | -2.9
Cc1cccc(C(=O)NCc2nnc(SCC(=O)NC(C)c3ccccc3)n2C)c1 (stereo not given) | -6.0 | -6.2 | 3.3 | 0.0 | 0.2 | -2.4
CCN(CC)c1ccc(/C=C2\C(=O)N(c3nnc(C)c(=O)[nH]3)N=C2C)cc1 | -0.3 | -0.1 | 60.4* | 3.0 | 0.3 | -3.6
COc1cccc(-c2cnc(C(O)c3c(C)cccc3C)[nH]2)c1 (stereo not given) | -2.3 | 0.8 | nt | nt | nt | nt
Cc1ccc(S(=O)(=O)NC(=O)C2(C)CCN2C(=O)CC2CCCC2)nc1 (stereo not given) | 9.0 | 5.7 | nt | nt | nt | nt
C[C@@H]1CN([C@@H](C)CO)C(=O)c2cc(NS(=O)(=O)c3ccc(F)cc3)ccc2O[C@@H](C)CCCCO[C@H]1CN(C)CC1CC1 | nt | nt | -4.5 | nt | nt | nt
C=C(C)C(=O)Nc1cccc(C2=NOC3(C2)C[C@@H](C(N)=O)N(C(=O)/C(C)=C/C)C3)c1 (stereo not given in full) | 0.9 | 0.4 | -5.9 | 94.0* | 1.0 | -0.8
CCNC(=S)NNC(=O)c1cccn(Cc2ccc(Cl)cc2)c1=O | -1.0 | 0.6 | 44.2* | 2.0 | 9.1 | -5.3
CCN(Cc1cnn(C)c1)C(=O)C1CCC(=O)N(CCc2ccc(OC)cc2)C1 (stereo not given) | -3.4 | 0.6 | -3.1 | 0.0 | -0.6 | 85.9*
O=C(O)c1c2c(nc3ccccc13)CCCCC2 | -5.0 | -1.3 | -2.7 | 3.0 | -1.2 | 8.0
OC1(C#CCCN2CCCCC2)c2ccccc2-c2ccccc21 | 7.5 | 1.2 | -1.2 | 2.0 | 11.8 | 50.4*
O=C(CN1CC(c2ccccc2)CC1=O)N/N=C/c1cc(Br)ccc1O (stereo not given) | -5.3 | 6.7 | 48.3* | 2.0 | -3.2 | -4.3
CN(C)C(=O)[C@@H]1[C@@H](CO)[C@@H]2Cn3c(ccc(C4=CCCC4)c3=O)[C@H]1N2C(=O)c1ccccc1 | nt | nt | 4.4 | nt | nt | nt
C/C(CC(=O)Nc1ccccc1C)=N\NC(=O)Cc1csc(N)n1 | -5.9 | -1.8 | -5.5 | 14.0 | -1.1 | 44.0*
CC1CCCCN1C(=O)c1ccc(C(=O)N2CCCCC2C)cc1 (stereo not given) | 4.6 | 3.8 | -9.1 | 0.0 | -1.6 | nt
CN(C)c1ccc(NC(=O)Nc2ccc3c(c2)nnn3C)cc1 | -2.1 | -7.8 | -4.3 | nt | -0.6 | 42.6*
CCC(=O)N(C)C[C@@H]1Oc2ncc(C#CCC(C)C)cc2C(=O)N([C@H](C)CO)C[C@H]1C | nt | nt | -8.1 | nt | nt | nt
CCOc1ccc(NC(=S)NCCCn2ccnc2)cc1 | 0.7 | 3.4 | nt | 0.0 | -2.0 | 0.1
O=C(Cc1ccccc1)NN=Cc1ccccc1 | 4.9 | 4.3 | -1.2 | nt | -0.1 | 0.6
O=S(=O)(/N=C(/c1ccccc1)N1CCOCC1)c1ccc(Br)cc1 | -4.8 | 2.0 | -3.3 | 7.0 | -1.8 | 37.0*
CCc1ccc(CN(C)Cc2nc(COc3ccccc3)no2)nc1 | 4.3 | 7.4 | -5.2 | 0.0 | -0.1 | 49.2*
COc1ccc(C(=O)CSc2nnc(CNC(=O)c3ccccc3)o2)cc1 | 2.1 | 5.8 | -8.1 | 2.0 | -0.5 | 52.2*
CCC(c1nnc(SCC(=O)Nc2cc(C)on2)o1)N(C)C (stereo not given) | 8.4 | -5.2 | 75.5* | 4.0 | -0.6 | nt
SMILES | Tn6 DDE FP | DDE Tn7 FP inh | ARNT-TACC3 inh | GRK2 aptamer HTS | CAL PDZ FP-1 | CAL PDZ FP-2
C[C@H](NC(=O)c1ccco1)C(=O)Nc1nc(-c2ccccn2)cs1 | 4.1 | -10.5 | 68.2* | nt | 0.2 | -5.6
COc1c(F)c(F)c(C(=O)O)c(Nc2cccc(C)c2)c1F | -0.4 | 8.3 | 1.6 | 1.0 | -0.2 | -3.0
CC(C)NC(=O)Nc1ccc2c(c1)C(=O)N([C@H](C)CO)C[C@H](C)[C@@H](CN(C)C(=O)Nc1cccc3ccccc13)OCCCC[C@@H](C)O2 | nt | nt | -7.3 | nt | nt | nt
NC(N)=N/N=C/c1cc([N+](=O)[O-])ccc1O | -0.4 | 0.8 | 6.6 | 1.0 | 0.2 | -2.4
O=C(NC1CCCCCCC1)c1cc([N+](=O)[O-])ccc1Cl | 9.5 | 8.7 | -1.7 | 2.0 | nt | -14.8
Cc1ccc(N2C(=O)C3ON(c4ccccc4)C(c4ccncc4)C3C2=O)c(C)c1 (stereo not given) | 2.1 | -2.4 | 0.8 | 0.0 | 0.3 | -4.2
O=[N+]([O-])C(=C1Nc2ccccc2N1)/C(Cl)=C(/Cl)Br | 0.4 | 2.6 | 60.8* | 0.0 | -2.7 | -0.3
CN(C)NC(=S)NC(=O)C12CC3CC(CC(C3)C1)C2 | -3.9 | 4.8 | 1.2 | 0.0 | -1.9 | -5.3
Cc1ccc(SCC(=O)Nc2nnc(-c3ccco3)o2)cc1 | 0.2 | 3.8 | 47.7* | 3.0 | -0.4 | -4.0
COc1cc(CNCc2ccccn2)ccc1OCC(=O)NC(C)(C)C | -8.5 | -2.7 | 82.0* | 14.0 | -0.7 | -2.5
Nc1c(Cl)ncnc1N/N=C/c1ccc2ccccc2n1 | 1.3 | -4.6 | 64.3* | 0.0 | -1.3 | 2.2
Cc1nccn1-c1ccc(C=O)cc1 | -1.9 | 1.9 | -1.5 | 1.0 | -0.2 | 120.5*
COc1ccc(NC(=O)Nc2cccc3c2O[C@@H](CN(C)C(=O)NC(C)C)[C@H](C)CN([C@@H](C)CO)C3=O)cc1 | nt | nt | -8.6 | nt | nt | nt
Cc1c(NS(=O)(=O)c2ccc([N+](=O)[O-])cc2)c(=O)n(-c2ccccc2)n1C | 0.6 | 3.3 | 0.2 | 0.0 | -1.9 | 3.9
COc1ccccc1-c1ccc(SCc2ccc(F)cc2)nn1 | 1.0 | -2.6 | 9.8 | 2.0 | 4.7 | 79.9*
c1cnn(Cc2cnc(N3CCOCC3)s2)c1 | 5.3 | 1.1 | 2.3 | 0.0 | -1.1 | 61.1*
O=C(Nc1nnc(-c2cccnc2)o1)c1cccc(Cl)c1 | -0.4 | 4.2 | 52.0* | 0.0 | -2.6 | -4.5
NC(=O)C1CCN(C(=O)CCC(=O)c2ccc(Br)cc2)CC1 | 2.8 | 1.6 | -10.6 | 0.0 | -0.5 | 1.3
O=C1/C(=C\c2ccco2)SC(=S)N1c1ccccc1 | -4.1 | 0.1 | 2.4 | 9.0 | -3.3 | -3.6
COc1ccc(C(N)=O)c(OCC(=O)Nc2cc(C)on2)c1 | -7.9 | 4.5 | -1.0 | 0.0 | 0.1 | 38.6*
C[C@@H]1CCCCO[C@@H](CN(C)Cc2ccc(C(=O)O)cc2)[C@H](C)CN([C@H](C)CO)C(=O)c2cc(NC(=O)NC3CCCCC3)ccc2O1 | nt | nt | 13.9 | nt | nt | nt
CCCS(=O)(=O)Nc1cccc(-c2nc3cccnc3s2)c1 | -2.2 | -4.8 | 46.0* | 2.0 | -3.4 | -1.2
